Rows were chosen to be rich in hits. Some 2.2% of all compounds tested hit in one or more screens of this group.
FLuc inhib CS: firefly luciferase enzyme inhibitors, primary screen, artefact control for luciferase-based inhibitor screens, biochemical, luminescence, ATPLite. Luciferin 4-monooxygenase (Photinus pyralis), P08659. 10 min. hit rate 1.5% among 200,000. inhibition, % at 10 µM;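 active = inhibition above about 50% when tested at 10 µM, limit read from the data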
Target sequence (P08659 whole entry, looked up): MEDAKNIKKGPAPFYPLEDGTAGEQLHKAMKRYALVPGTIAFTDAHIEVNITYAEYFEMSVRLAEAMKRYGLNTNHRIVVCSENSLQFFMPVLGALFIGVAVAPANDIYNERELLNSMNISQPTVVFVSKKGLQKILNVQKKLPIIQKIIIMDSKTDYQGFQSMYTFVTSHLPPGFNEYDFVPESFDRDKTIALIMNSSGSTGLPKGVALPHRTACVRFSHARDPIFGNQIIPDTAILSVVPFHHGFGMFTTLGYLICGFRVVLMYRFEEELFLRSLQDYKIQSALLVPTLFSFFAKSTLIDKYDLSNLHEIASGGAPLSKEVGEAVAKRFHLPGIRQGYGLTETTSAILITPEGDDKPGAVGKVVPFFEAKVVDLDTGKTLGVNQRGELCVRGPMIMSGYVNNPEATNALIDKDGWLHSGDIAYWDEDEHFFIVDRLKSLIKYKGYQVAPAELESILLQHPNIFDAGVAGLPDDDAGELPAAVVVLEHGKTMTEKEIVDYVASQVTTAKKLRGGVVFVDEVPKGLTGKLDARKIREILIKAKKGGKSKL
TRAIL sens C8: viability loss with TRAIL in NB7+C8 cells, primary screen, TRAIL sensitizer project, cell-based, ATPlite luminescence. inhibition (viability loss, TRAIL sensitization), % at 10 µM. hit rate 1% among 360,000;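 active = compounds causing at least 50% loss of cell viability in the single-dose screen, relative to plate controls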
FLuc stim CS: FLuc activators, initial screening, artefact control for FLuc-dependent activation tests, biochemical, ATPlite luminescence. Luciferin 4-monooxygenase (Photinus pyralis), P08659. ATPlite luciferase biochemical, 10 min; 0 = ATP-free wells, 1 = DMSO control. activation factor at 10 µM. 200,000 tested, under 10 active;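 active = luciferase activation factor, scaled between plate controls, of at least 2 with compound at 10 µM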
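System: cell-free luciferase reagent; medium: PBS as buffer for the ATP substrate; doses: test compounds dosed from 2 mM stocks in 100% DMSO; incubation: 10 min, room temperature; measured by: luminescence from luciferase reaction; read-out: luciferase activation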
PPC-1+TRAIL kill: compounds killing PPC-1 cancer cells with TRAIL present, primary screen, TRAIL potentiator project, ATPLite luminescence, uHTS; hit rate 0.41% among 220,000; PPC-1 cells + TRAIL, ATPLite viability luminescence; cell killing (% activity), % at 4 µM or 5 µM;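 active = cell killing above 50% in the first pass at 4 µM, then a duplicate retest at 5 µM averaging 50% or more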;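 note: plate controls were cells with TRAIL plus DMSO for no effect and medium-only wells lacking cells for full effect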
APP 5'UTR act: activators of APP 5'UTR luciferase reporter, primary screen, SH-SY5Y cells. SH-SY5Y APP 5'UTR luciferase reporter, luminescence; zero percent = DMSO vehicle wells. activation, % at 2 µM. hit rate 1% among 190,000. AID 1276, 2008;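 active = activation above a set limit, based on mean plus 3 SD of controls, cut at about 140% in these data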
NF-kB expr up: activators of NF-kB expression in neurons, primary screen, cell-based, HTS; human neuronal cells, NF-kB reporter expression; active compounds read high; fold change at 12.5 µM; hit rate 1.6% among 190,000; in the data active = fold change above about 3.3
Active calls of the source: *; x = no result shown.

SMILES | FLuc inhib CS | TRAIL sens C8 | FLuc stim CS | PPC-1+TRAIL kill | APP 5'UTR act | NF-kB expr up
CC(C)c1ccc(/C=C/c2ccc(=O)n(C)n2)cc1 | 83* | 62* | 0.2 | 39 | 122 | 7.5*
Nc1ncnc2c1ncn2C1OCC(O)C1O (stereo not given) | x | -13 | x | x | x | x
COc1ccc(CC(=O)Nc2ccc(-c3cn4ccccc4n3)cc2)cc1OC | 18 | 15 | 0.8 | 25 | 7 | 1.4
Cc1ccc(C(=O)c2sc3nc4c(cc3c2N)CCC4)cc1 | 4 | 26 | 1 | 15 | 192* | 1.2
CC(C)OC(=O)c1ccc(NCc2cc(O)ccc2O)cc1 | x | 73* | x | x | x | x
CCOC(=O)CSc1nc2ccc(C)cc2cc1C#N | -2 | 2 | 1 | 22 | x | 4.3*
Cc1ccccc1NC1=C/C(=N\S(=O)(=O)c2cccs2)c2ccccc2C1=O | 1 | 90* | 1 | 26 | -10 | 0.21
O=C(COc1ccc(Cl)cc1Cl)Nc1cccnc1 | 58* | 32 | 0.4 | 16 | 78 | 1.3
Cc1ccc(C(=O)Nc2ncc(C)s2)s1 | x | 78* | x | x | x | x
CC1CN(C(=O)c2ccccc2C(=O)c2ncc[nH]2)CC(C)O1 (stereo not given) | 5 | -7 | 1 | 9 | 11 | 0.99
FC(F)(F)Oc1ccccc1C(c1nnnn1Cc1ccccc1)N1CCN(C/C=C/c2ccccc2)CC1 (stereo not given) | x | 6 | x | x | x | x
O=C(Nc1ccc(OC(F)F)cc1)Nc1cccc(C(F)(F)F)c1 | 4 | 60* | 1 | 17 | 0 | 0.82
Cc1nc2c(-c3ccc(F)cc3)cnn2c(N)c1-c1ccccc1 | x | 83* | x | x | x | x
O=C(NC(c1ccc(Cl)cc1)c1ccsc1)C1CCN(Cc2ccc(Oc3ccccc3)cc2)CC1 (stereo not given) | x | 32 | x | x | x | x
COc1ccc2nc(NC(=O)Nc3ccccc3)sc2c1 | 70* | 59* | 0.3 | 33 | 189* | 9.1*
Cc1ccc2c(c1)C(=O)C(=O)N2CCOc1ccccc1 | 8 | 10 | 0.9 | 10 | -79 | 3.6*
CCOc1ccc(-c2nnc(NC3=NCCCCC3)o2)cc1 | 36 | 25 | 0.6 | 27 | 122 | 4.1*
O=C(COCc1cc(-c2ccc3c(c2)OCO3)on1)Nc1cccnc1 | x | -23 | x | x | x | x
COc1ccc(-c2cn3cccc(C)c3n2)cc1F | 43 | 13 | 0.6 | 8 | 118 | 6.1*
COC(=O)[C@]12CCCCC=C1N(Cc1ccc3c(c1)OCO3)C(=O)[C@H](CC(=O)N1CCSCC1)C2 | x | 6 | x | x | x | x
COc1ccc(C(=O)c2c(C(F)(F)F)oc3c2C(=O)c2ccccc2C3=O)cc1 | 1 | 98* | 1 | 21 | -27 | 0.28
C=C1[C@@H](OC(C)=O)C=C[C@@]2(C)C=CC(=O)[C@@](C)(OC(C)=O)[C@@H]2[C@@H](OC(C)=O)[C@]2(O)[C@@H](C)C(=O)O[C@H]2[C@H]1Cl | x | 6 | x | x | x | x
CC(C)Oc1cc(F)ccc1-c1cc(C(=O)NCc2ccccn2)[nH]n1 | x | -12 | x | x | x | x
Fc1ccc(CSc2nnc(-c3cccs3)o2)cc1 | 0 | 4 | 1 | 18 | 24 | 2.2
O=C(Nc1ccc(NC(=O)C2CCCCC2)cn1)c1ccco1 | 86* | 70* | 0.1 | 58* | 112 | 4.6*
SMILES | FLuc inhib CS | TRAIL sens C8 | FLuc stim CS | PPC-1+TRAIL kill | APP 5'UTR act | NF-kB expr up
Cc1ccc2[nH]c(C)c(/C=N/Nc3nc4ccccc4s3)c2c1 | -6 | -2 | 1.1 | -2 | 90 | 0.72
COc1cc(CNC(=O)c2cc(-c3ccc(F)cc3OC)n[nH]2)cc(OC)c1 | x | -14 | x | x | x | x
COc1ccc(-c2cn(CC[C@@H]3CC[C@H](NC(=O)Cc4ccccn4)[C@@H](CO)O3)nn2)cc1 | x | 1 | x | x | x | x
Cc1cc(-c2ccccc2)nc(N/N=C/c2ccccc2)n1 | x | 65* | x | x | x | x
CCOC(=O)c1nn(-c2ccc(Br)cc2)cc1C(=O)c1cccc2ccccc12 | -1 | 8 | 1 | 18 | 7 | 6.4*
COc1ccc(Cl)cc1Cn1c(C)c(C(=O)NCc2cccc([N+](=O)[O-])c2)sc1=O | x | -9 | x | x | x | x
O=C(c1cnn(-c2ccccc2)c1)c1cc(F)ccc1O | x | 5 | x | x | x | x
Cc1ccc(Cl)cc1NC(=O)c1ccc(CSc2nnnn2C)cc1 | 1 | 12 | 1 | -16 | -6 | 0.84
O=C(COC(=O)c1ccc(Cl)nc1)c1ccc2c(c1)OCCO2 | 88* | 12 | 0.1 | 20 | 45 | 1.2
CCCc1cc(C(=O)Nc2cc(Cl)ccc2O)no1 | x | -24 | x | x | x | x
CCC(CC)c1nnc(NC(=O)c2ccc3ccccc3n2)s1 | 14 | 18 | 0.9 | 1 | 95 | 4.9*
c1nc(SSc2ncnc3nc[nH]c23)c2[nH]cnc2n1 | x | 73* | x | x | x | x
CCOC(=O)c1sc(NC(=O)c2ccccc2OC)nc1C | 62* | 61* | 0.4 | 28 | 153* | 8*
CCc1nc2ccc(C(=O)NC(C)(C)C)cn2c1N(CC)Cc1cccc(Br)c1 | x | 2 | x | x | x | x
C=C1C(=O)C23C(O)C1CCC2C12COC3(O)C(O)C1C(C)(C)CCC2O (stereo not given) | x | 9 | x | x | x | x
COCCN1C[C@@H](CO)O[C@@H](n2cnc3c(NCCN(C)C)ncnc32)C1 | x | -12 | x | x | x | x
Cc1nc2nc(-c3ccc(F)cc3)cn2nc1C | x | 21 | x | x | x | x
CC(C)NC(=O)Nc1nnc([C@@H]2C[C@H](O)[C@@H](CO)O2)s1 | x | -8 | x | x | x | x
CCCc1cc(C(=O)Nc2ccc(CC)cc2)no1 | x | 5 | x | x | x | x
COC(=O)CSc1nc(-c2cccs2)ccc1C#N | -9 | 49 | 1.1 | 37 | 152* | 7.3*
O=C(NCCCn1ccnc1)c1ccc(S(=O)(=O)N2CCOCC2)cc1 | -5 | -17 | 1.1 | 10 | -6 | 4*
CCc1cc(CNC(=O)CCc2nnc(CCCc3ccccc3)o2)on1 | 0 | 8 | 1 | -9 | 70 | 3.4*
COCCN1C[C@@H](CO)O[C@@H](n2cnc3c(NCc4ccncc4)ncnc32)C1 | x | -8 | x | x | x | x
CCOC(=O)C1=C(C)N=c2s/c(=C\c3ccc(O)c([N+](=O)[O-])c3)c(=O)n2C1c1ccccc1OC (stereo not given) | x | -2 | x | x | x | x
CCOC(=O)c1sc(NC(=O)CSc2ccccn2)c(C#N)c1C | -5 | -8 | 1.1 | -8 | 2 | 3.8*
CCCCN(C(=O)c1ccccc1Cl)C(CC(C)C)c1nc2ccccc2[nH]1 (stereo not given) | x | -17 | x | x | x | x
O=C(/C=C/Nc1ccccc1C(F)(F)F)c1ccco1 | 89* | 59* | 0.1 | x | 228* | 6.7*
Cc1cc(C(=O)CSc2nnnn2C)c(C)n1CCc1ccc(F)cc1 | -9 | 0 | 1.1 | 17 | -6 | 1.6

High-throughput results (PubChem)
